Source: PubChem BioAssay
Compounds with a hit are over-represented: about 4.5% of the library has one in this group of screens.
PHOSPHO1 inh: blocks human PHOSPHO1 phosphatase activity; Q8TCT1; recombinant PHOSPHO1, absorbance phosphatase assay; inhibition, % at 13.3 µM; 290,000 compounds, 1.1% hits; AID 1565; in the data active means inhibition above about 60%
Target sequence (Q8TCT1 whole entry, looked up): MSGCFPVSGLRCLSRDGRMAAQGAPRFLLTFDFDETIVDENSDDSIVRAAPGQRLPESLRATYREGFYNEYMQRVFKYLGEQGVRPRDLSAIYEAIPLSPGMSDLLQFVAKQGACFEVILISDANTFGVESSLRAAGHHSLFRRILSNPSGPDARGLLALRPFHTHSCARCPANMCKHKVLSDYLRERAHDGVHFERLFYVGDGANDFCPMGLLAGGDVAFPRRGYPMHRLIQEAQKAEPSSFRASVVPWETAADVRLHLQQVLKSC
RGS4 inh: inhibitors of human RGS4. B-score at 10 µM. 310,000 compounds, 0.45% hits. HEK293 M3R/RGS4 inducible, Fluo-4 calcium flux; stronger effect = higher value; triggered by carbachol at its EC20. P49798. AID 463165;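 active means B-score, a plate-corrected calcium signal, over three deviations above library mean, with baseline fluorescence within five deviations of library mean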;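 further: RGS4 expression induced by doxycycline in cells with stable M3 receptor; B-score is computed from the integrated fluorescence ratio over baseline after carbachol; higher B-score means a larger calcium signal and so more RGS4 inhibition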
Target sequence (P49798 whole entry, looked up): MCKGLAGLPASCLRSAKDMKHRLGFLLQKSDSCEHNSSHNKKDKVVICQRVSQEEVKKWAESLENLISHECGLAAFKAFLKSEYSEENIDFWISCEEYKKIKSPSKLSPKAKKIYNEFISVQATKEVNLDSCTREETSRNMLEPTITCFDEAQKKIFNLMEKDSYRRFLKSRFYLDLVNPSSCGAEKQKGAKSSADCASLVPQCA
MrgX1 allo act: human MrgX1 positive allosteric modulation, primary screen. MrgX1-HEK293, Fluo-4 calcium flux, FDSS; stronger effect = higher value. B-score at 10 µM. AID 588675. Q96LB2. 310,000 compounds, 0.63% hits;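 active means plate-corrected calcium response at least 3 library SD above typical, normal starting fluorescence, not activating the receptor alone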;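 further: compound read alongside a low EC10 to EC30 dose of BAM8-22 agonist; peak minus trough fluorescence over baseline measured at the second addition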
MrgX1 ag: agonists of human MrgX1 receptor; B-score at 10 µM; 310,000 compounds, 0.44% hits; MrgX1-HEK293 cells, Fluo-4 calcium fluorescence, agonist mode; stronger effect = higher value; AID 588627;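 active means calcium response B-score plate-corrected fluorescence ratio at least 3 library SD, with starting fluorescence B-score inside 5 SD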
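System – MrgX1-expressing HEK293 cells · Incubation – cells plated overnight, dye loaded 0.5 h 37 °C, 0.5 h room temperature · Technique – kinetic Fluo-4 NW fluorescence of intracellular calcium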
RGS4 act: potentiators or activators of RGS4 | HEK293 M3R/inducible RGS4, carbachol calcium flux Fluo4; stronger effect = lower value | B-score at 10 µM | 310,000 compounds, 0.92% hits | AID 463111;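 active means B-score of the integrated calcium signal more than 4 SD below the library mean, with starting fluorescence not abnormally high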;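 further: negative B-score means reduced calcium response which marks RGS4 activation or potentiation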
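Assay system: Inducible-RGS4 HEK293 cells carrying M3 receptor | Schedule: Compound preincubation 20 min at room temperature before agonist | Signal: Kinetic calcium fluorescence imaging with Fluo4-AM dye, 2 µM | Read-out basis: B score from integrated fluorescence ratio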
MrgX1 antagonist: human MrgX1 receptor antagonism, primary screen; MRGX1-HEK293 calcium flux, Fluo-4, BAM8-22 antagonism; stronger effect = lower value; AID 588676; B-score at 10 µM; 310,000 compounds, 1.3% hits;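 active means calcium-response B-score plate-corrected more than 3 library SD below zero, starting fluorescence within 5 deviations, no agonist response on first addition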;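 further: peak minus trough fluorescence over baseline after final BAM8-22 challenge near maximal dose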
Active calls of the source: *; i = inactive; . = no result shown; ! = a repeat was not active.

SMILES | PHOSPHO1 inh | RGS4 inh | MrgX1 allo act | MrgX1 ag | RGS4 act | MrgX1 antagonist
Cc1cc(C)c(NC(=S)N(CCCN2CCN(C)CC2)Cc2cccs2)c(C)c1 | 0 | i | i | i | i | i
S=c1[nH]nc(-c2cc(-c3ccccc3)n[nH]2)n1/N=C/C(Br)=C/c1ccccc1 | 19 | i | i | i | i | i
CCc1nc(SCc2ccc(OCC(C)C)cc2)n[nH]1 | 35 | i | i | i | i | i
O=C(O)c1ccccc1N/N=C/c1cc(Br)cc(Br)c1O | -1 | i | i | i | i | -6.4*
O=C(c1ccc([N+](=O)[O-])cc1)N1CCSC1c1cccc(Cl)c1 (stereo not drawn) | -2 | i | i | i | -7.5* | i
Cc1ncc(CO)c(/C=N/NC(=S)Nc2ccc(Cl)c(Cl)c2)c1O | -78 | i | i | i | i | -9.6*
S=c1nc(-c2ccccc2)n(Cc2ccco2)c2c1CCCC2 | 89* | . | . | . | . | .
CNC(=O)c1ccsc1NC(=O)CS(=O)(=O)c1ccc(Cl)cc1 | 64* | i | i | i | i | i
O=C1S/C(=C/c2ccc(N3CCOCC3)o2)C(=O)N1Cc1ccc(F)cc1 | -81 | i | i | 46* | i | i
O=C(NCC(=O)N(c1ccccc1)C(C(=O)NC1CCCCC1)c1cccnc1)c1cccs1 (stereo not drawn) | 63* | i | i | i | i | i
O=C(Nc1cccc(Cl)c1)c1cc(N=Nc2ccc([N+](=O)[O-])cc2Cl)ccc1O | -15 | i | i | i | i | -4.6*
CCOc1ccc(S(=O)(=O)NCCC(=O)NCC(c2ccc(OC)cc2)N2CCCCC2)cc1 (stereo not drawn) | . | i | i | i | i | i
O=C(COc1ccc(Cl)cc1[N+](=O)[O-])N1CCCCCC1 | 17 | i | i | i | i | i
CN1c2ccsc2C(O)=C(C(=S)Nc2ccccc2)S1(=O)=O | 94* | i | i | i | i | i
CC(/C=N/n1c(-c2cccnc2)n[nH]c1=S)=C\c1ccccc1 | 41 | i | i | i | i | i
Cc1cc(Cl)ccc1Oc1ncnc2oc(-c3ccccc3)cc12 | -10 | i | 12* | i | i | i
CCC(C)[C@H]1CN=C(N)N1CCc1cccc2ccccc12 (stereo partly drawn) | . | i | i | i | i | i
O/N=C/c1nc2cc(Cl)ccc2o1 | 20 | i | 9.4* | i | i | i
COC(=O)c1ccccc1NC(=O)CCC(=O)N1CC(C)Oc2ccc(C)cc21 (stereo not drawn) | -51 | i | i | i | i | i
CC1(C)Cc2c(C#N)c(NCC3CCCO3)nc(-c3ccco3)c2CO1 (stereo not drawn) | -14 | i | i | i | i | i
COc1ccc(C(=O)NC(=S)NNC(=O)c2ccco2)cc1 | -61 | i | i | i | i | i
Cc1ccc(CNC(=O)c2nnn(CC(=O)Nc3cc(C)cc(C)c3)c2N)cc1 | 12 | i | i | i | i | i
CCOc1ccccc1C1C(C#N)=C(N)SC(N)=C1C#N | 70* | i | i | i | i | i
CC(CCCN(C)C)C(Cc1ccccc1)c1ccccc1 (stereo not drawn) | . | i | i | i | -7.8* | i
CN1C(=O)C(=C2CCCCCC2)SC1=S | 6 | i | i | i | i | i
SMILES | PHOSPHO1 inh | RGS4 inh | MrgX1 allo act | MrgX1 ag | RGS4 act | MrgX1 antagonist
O=C1NC(c2ccco2)Nc2sc3c(c21)CCN(Cc1ccccc1)C3 (stereo not drawn) | 10 | . | i | 30* | . | i
COc1ccc(NC(=O)CSc2nnc(CCC(=O)Nc3ccc(C)c(Cl)c3)n2C)cc1 | 25 | i | i | i | i | i
COc1ccc(NC(=O)C2CCN(S(=O)(=O)c3cccnc3)CC2)cc1Cl | 70* | i | i | i | i | i
CCOC(=O)c1ccc(NC(=O)C2CCN(C(=O)c3ccc(OC)c(OC)c3)CC2)cc1 | -23 | i | i | i | i | i
CC(=O)Oc1cccc(/C=c2\sc3nc(-c4ccco4)nn3c2=O)c1 | 24 | i | i | i | i | i
CCC(NC(=S)NCc1ccc(F)cc1)c1ccc(C)cc1 (stereo not drawn) | -28 | i | i | i | i | i
N#CC1=C(N)OC2=C(CN(Cc3ccccc3)C/C2=C\c2cccnc2)C1c1cccnc1 (stereo not drawn) | -8 | i | i | i | i | i
S=c1[nH]nc(CCCc2n[nH]c(=S)o2)o1 | 37 | i | i | i | i | i
COc1ccc(C(=O)NCCCn2ccnc2)cc1 | -6 | i | i | i | i | i
CN1CCC(OC(=O)c2ccccc2Cl)CC1 | 1 | i | i | i | -7.2* | i
Cc1cc2ncn(S(=O)(=O)c3ccc(F)cc3)c2cc1C | 40 | i | i | i | i | i
O=C(CSc1nnc(COc2ccc(Cl)cc2)n1Cc1ccco1)c1ccccc1F | 96* | i | i | i | i | i
c1cc2c(cc1C1=NNC(=NC3CC3)SC1)OCCO2 | 21 | i | i | i | i | i
COc1cc2ccccc2cc1C(=O)Nc1ccccc1N1CCCC1 | . | i | i | i | -7.3* | i
Cc1cccc(C)c1NC(=O)CS(=O)CC(=O)NCC1OCCc2ccccc21 (stereo not drawn) | -8 | i | i | i | i | -4.8*
CCCOc1ccc(N)cc1N | 65* | i | i | i | i | -6.7*
Cc1nnc(SCC(=O)Nc2sc3c(c2C#N)CCCCC3)n1N | 61* | i | i | i | i | i
Cc1nnc(SCC(=O)Nc2ccc(N3CCOCC3)cc2)n1-c1ccccc1 | 64* | i | i | i | i | i
CC(C(=O)Nc1sc2c(c1C(=O)NCc1ccco1)CCCC2)N1C(=O)c2ccccc2C1=O (stereo not drawn) | 10 | i | i | i | i | i
Cc1ccc(NC(=S)NNC(=O)c2cccc([N+](=O)[O-])c2)cc1Cl | 74* | i | i | i | i | i
O=C(CCCCCN1C(=O)[C@@H]2Cc3ccccc3CN2C1=O)Nc1ccccc1F | 5 | i | i | i | i | i
Cc1cc(C)n2nc(-c3sccc3-n3cccc3)cc2n1 | 62* | i | i | i | i | i
O=C(CSc1ncc(-c2ccccc2)[nH]1)Nc1cccc(O)c1 | 94* | i | i | i | i | i
